Assay results from the RNAGym collection of RNA variant scans (doi:10.1002/anie.201605470).

B1: Osa-1-4 twister ribozyme (parent)
chain: CCGCCUAACACUGCCAAUGCCGGUCCCAAGCCCGGAUAAAAGUGGAGGGGGCGG

Variants of: B1
Assay: self-cleavage, relative activity (ratio to wild type); higher = more cleavage; co-transcriptional
Outline: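 A DNA template for a 54-nucleotide Oryza sativa twister ribozyme was synthesised with 97 % wild-type base and 1 % of each other base at the 48 positions downstream of the cleavage site. It was transcribed in vitro for 2 h at 37 °C, allowing co-transcriptional self-cleavage, then reverse-transcribed with a template-switching oligonucleotide, PCR-amplified and deep-sequenced. Cleavage status was scored from reads with or without upstream sequence. Relative activity is fraction cleaved normalised to wild type.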

| Variant | self-cleavage |
| --- | --- |
| CCGCCUAACACUGCCAAUGCCGGUCCCAAACCCGGAUAAAAGUGGAGGGGGCUG [G30A G53U] | 0.04 |
| CCGCCUAACACUGCCAAUGCCGGUCCCAAACCCGGAUAAAAGUGGAGGGGGCCG [G30A G53C] | 0.03 |
| CCGCCUAACACUGCCAAUGCCGGUCCCAACCCCGGAUAAAAGUAGAGGGGGCGG [G30C G44A] | 0.03 |
| CCGCCUAACACUGCCAAUGCCGGUCCCAACCCCGGAUAAAAGUCGAGGGGGCGG [G30C G44C] | 0.04 |
| CCGCCUAACACUGCCAAUGCCGGUCCCAACCCCGGAUAAAAGUUGAGGGGGCGG [G30C G44U] | 0.04 |
| CCGCCUAACACCGCCAAUGCCGGUCCCAAACCCGGAUAAAAGUGGAGGGGGCGG [G30A U12C] | 0.03 |
| CCGCCUAACACAGCCAAUGCCGGUCCCAAACCCGGAUAAAAGUGGAGGGGGCGG [G30A U12A] | 0.03 |
| CCGCCUAACACGGCCAAUGCCGGUCCCAAACCCGGAUAAAAGUGGAGGGGGCGG [G30A U12G] | 0.02 |
| CCGCCUAACACUGCCAAUGCCGGUCCCAACCCCGGAUAAAAGUGGAGGGGGCCG [G30C G53C] | 0.02 |
| CCGCCUAACACUGCCAAUGCCGGUCCCAACCCCGGAUAAAAGUGGAGGGGGCAG [G30C G53A] | 0.04 |
| CCGCCUAACACUGCCAAUGCCGGUCCCAACCCCGGAUAAAAGUGGAGGGGGCUG [G30C G53U] | 0.04 |
| CCGCCUAACACUGCCAAUGCCGGUCCCAAACCCGGAUAAAAGUGGAGGGGUCGG [G30A G51U] | 0.04 |
| CCGCCUAACACUGCCAAUGCCGGUCCCAACCCCGCAUAAAAGUGGAGGGGGCGG [G30C G35C] | 0.04 |
| CCGCCUAACACUGCCAAUGCCGGUCCCAACCCCGAAUAAAAGUGGAGGGGGCGG [G30C G35A] | 0.05 |
| CCGCCUAACACUGCCAAUGCCGGUCCCAACCCCGUAUAAAAGUGGAGGGGGCGG [G30C G35U] | 0.04 |
| CCGCCUAACACUGCCAAUGCCGGUCCCAAACCCGGAGAAAAGUGGAGGGGGCGG [G30A U37G] | 0.05 |
| CCGCCUAACACUGCCAAUGCCGGUCCCAAACCCGGACAAAAGUGGAGGGGGCGG [G30A U37C] | 0.03 |
| CCGCCUAACACUGCCAAUGCCGGUCCCAAACCCGGAAAAAAGUGGAGGGGGCGG [G30A U37A] | 0.03 |
| CCGCCUAACACUGCCAACGCCGGUCCCAAACCCGGAUAAAAGUGGAGGGGGCGG [G30A U18C] | 0.04 |
| CCGCCUAACACUGCCAAGGCCGGUCCCAAACCCGGAUAAAAGUGGAGGGGGCGG [G30A U18G] | 0.06 |
| CCGCCUAACACUGCCAAAGCCGGUCCCAAACCCGGAUAAAAGUGGAGGGGGCGG [G30A U18A] | 0.07 |
| CCGCCUAACACUGCCAAGGCCGGUCCCAACCCCGGAUAAAAGUGGAGGGGGCGG [G30C U18G] | 0.06 |
| CCGCCUAACACUGCCAACGCCGGUCCCAACCCCGGAUAAAAGUGGAGGGGGCGG [G30C U18C] | 0.05 |
| CCGCCUAACACUGCCAAAGCCGGUCCCAACCCCGGAUAAAAGUGGAGGGGGCGG [G30C U18A] | 0.05 |
| CCGCCUAACACUGCCAAUGCCGGUCCCAAACCCGGAUAAAAGUGGAGGGGGCGC [G30A G54C] | 0.04 |

| Variant | self-cleavage |
| --- | --- |
| CCGCCUAACACUGCCAAUGCCGGUCCCAAACCCGGAUAAAAGUGGAGGGGGCGU [G30A G54U] | 0.06 |
| CCGCCUAACACUGCCAAUGCCGGUCCCAAACCCGGAUAAAAGUGGAGGGGGCGA [G30A G54A] | 0.05 |
| CCGCCUAACACUGCCAAUGCCGGUCCCAACCCCGGAUAAAAGUGGAGGAGGCGG [G30C G49A] | 0.02 |
| CCGCCUAACACUGCCAAUGCCGGUCCCAACCCCGGAUAAAAGUGGAGGUGGCGG [G30C G49U] | 0.02 |
| CCGCCUAACACUGCCAAUGCCGGUCCCAACCCCGGAUAAAAGUGGAGGCGGCGG [G30C G49C] | 0.02 |
| CCGCCUAACACUGCCAAUGCCGGUCCCAAUCCCGGAUAAAAGUGGAAGGGGCGG [G30U G47A] | 0.03 |
| CCGCCUAACACUGCCAAUGCCGGUCCCAAUCCCGGAUAAAAGUGGACGGGGCGG [G30U G47C] | 0.01 |
| CCGCCUAACACUGCCAAUGCCGGUCCCAAUCCCGGAUAAAAGUGGAUGGGGCGG [G30U G47U] | 0.03 |
| CCGCCUAACACUGCCAAUGCCGGUCCCAACCCCGGAUAAAAGUGGAGGGGACGG [G30C G51A] | 0.05 |
| CCGCCUAACACUGCCAAUGCCGGUCCCAACCCCGGAUAAAAGUGGAGGGGUCGG [G30C G51U] | 0.03 |
| CCGCCUAACACUGCCAAUGCCGGUCCCAACCCCGGAUAAAAGUGGAGGGGCCGG [G30C G51C] | 0.03 |
| CCGCCUAACACUGCCAAUGCCGGUCCCAAUCCCGGAUAAAAGUGGAGGAGGCGG [G30U G49A] | 0.02 |
| CCGCCUAACACUGCCAAUGCCGGUCCCAACCCCGGAUAAAAGUGAAGGGGGCGG [G30C G45A] | 0.03 |
| CCGCCUAACACUGCCAAUGCCGGUCCCAACCCCGGAUAAAAGUGUAGGGGGCGG [G30C G45U] | 0.02 |
| CCGCCUAACACUGCCAAUGCCGGUCCCAACCCCGGAUAAAAGUGCAGGGGGCGG [G30C G45C] | 0.02 |
| CCGCCUAACACUGCCAAUGCCGGUCCCAAUCCCGAAUAAAAGUGGAGGGGGCGG [G30U G35A] | 0.04 |
| CCGCCUAACACUGCCAAUGCCGGUCCCAAUCCCGUAUAAAAGUGGAGGGGGCGG [G30U G35U] | 0.04 |
| CCGCCUAACACUGCCAAUGCCGGUCCCAAUCCCGCAUAAAAGUGGAGGGGGCGG [G30U G35C] | 0.03 |
| CCGCCUAACACUGCCAAUGCCGGUCCCAAUCCCGGAUAAAAGUCGAGGGGGCGG [G30U G44C] | 0.04 |
| CCGCCUAACACUGCCAAUGCCGGUCCCAAUCCCGGAUAAAAGUAGAGGGGGCGG [G30U G44A] | 0.04 |
| CCGCCUAACACUGCCAAUGCCGGUCCCAAUCCCGGAUAAAAGUUGAGGGGGCGG [G30U G44U] | 0.05 |
| CCGCCUAACACUGCCAAUGCCGGUCCCAAUCCCGGAUAAAAGUGUAGGGGGCGG [G30U G45U] | 0.02 |
| CCGCCUAACACUGCCAAUGCCGGUCCCAAUCCCGGAUAAAAGUGAAGGGGGCGG [G30U G45A] | 0.03 |
| CCGCCUAACACUGCCAAUGCCGGUCCCAAUCCCGGAUAAAAGUGCAGGGGGCGG [G30U G45C] | 0.02 |
